# High-throughput results deposited in PubChem BioAssay by Sanford-Burnham Center for Chemical Genomics.
# An excerpt weighted towards active compounds, which were near 0.79% of everything screened.
# mIAP inh: mouse IAP inhibition. AID 2806. inhibition, % at 10 µM. purified mouse IAP, CDP-Star luminescence, 30 min. 0.2% of 330,000 active;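 active means inhibition of at least 40% at 10 µM in the primary screen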
# bIAP inhibitor: intestinal alkaline phosphatase (bovine) inhibition; 190,000 tested, under 10 active; purified bovine IAP, CDP-star luminescence, 30 min; AID 1019; inhibition, % at 20 µM;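 active means over 50% inhibition of intestinal alkaline phosphatase at 20 µM in the single-dose screen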
#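 Incubation: 30 min reaction at room temperature / Material: purified bovine intestinal alkaline phosphatase (IAP) enzyme / Input: enzyme at 1/65,000,000 dilution / Dosing: 20 µM single dose / Signal: CDP-star luminescence signal / Reagent: CDP-star chemiluminescent phosphatase substrate, 30 µM final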
# hIAP block: human IAP inhibition; P09923; purified IAP, CDP-Star luminescence, 30 min; inhibition, % at 10 µM; 0.12% of 330,000 active;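 active means inhibition reaching a set limit with compound at 10 µM in the primary screen, cut at about 35% in these data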
# Target sequence (P09923 whole entry, looked up): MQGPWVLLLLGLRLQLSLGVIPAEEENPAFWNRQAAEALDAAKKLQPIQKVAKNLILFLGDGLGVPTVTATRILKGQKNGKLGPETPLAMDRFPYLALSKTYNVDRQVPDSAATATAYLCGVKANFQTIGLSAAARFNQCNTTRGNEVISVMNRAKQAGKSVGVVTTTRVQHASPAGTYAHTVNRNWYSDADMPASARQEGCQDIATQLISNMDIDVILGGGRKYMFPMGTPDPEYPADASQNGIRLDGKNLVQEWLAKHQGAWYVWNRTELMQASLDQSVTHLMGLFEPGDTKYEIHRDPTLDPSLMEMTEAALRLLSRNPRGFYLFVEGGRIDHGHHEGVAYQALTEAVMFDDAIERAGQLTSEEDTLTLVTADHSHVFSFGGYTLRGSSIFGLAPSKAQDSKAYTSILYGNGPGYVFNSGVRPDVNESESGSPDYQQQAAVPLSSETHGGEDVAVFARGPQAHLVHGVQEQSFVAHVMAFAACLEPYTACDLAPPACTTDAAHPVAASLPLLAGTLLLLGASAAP
# mIAP activ: increases mouse intestinal alkaline phosphatase activity | muIAP, CDP-Star luminescence, 30 min; hits give high values; 1 = vehicle-only enzyme signal, 0 = enzyme-free wells | activation factor at 10 µM | 0.24% of 330,000 active | AID 2805;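 active means activation factor of at least 2 at 20 µM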
#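 Assay system: mouse IAP enzyme; reagent: chemiluminescent substrate CDP-Star; dosing: test compounds delivered from DMSO solution; schedule: 30 min at room temperature; measured by: luminescence from enzymatic CDP-Star hydrolysis; controls: DMSO-only wells and no-enzyme negative control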
# bIAP activator: increases bovine intestinal alkaline phosphatase activity; purified bovine IAP, CDP-star luminescence, 30 min; hits give high values; fold of DMSO-control signal, blank-subtracted; activation factor at 20 µM; 0.17% of 200,000 active; AID 1016;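 active means activation factor of 2 or more at 20 µM, a signal rise over negative controls twice the positive control's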
# hIAP act: human IAP activation; purified human IAP, CDP-Star luminescence, 30 min; hits give high values; 1 = vehicle-only enzyme, 0 = enzyme-free background; 0.16% of 330,000 active; activation factor at 10 µM; AID 2524;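 active means activation factor of the enzyme at least 2-fold when tested at 20 µM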
# mIAP inh conf: mouse IAP inhibition confirmation; shares compounds with mIAP inh; purified mouse IAP, CDP-Star luminescence, 30 min; inhibition, % at 10 µM; 4.7% of 11,000 active; AID 434971;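 active means inhibition of at least 40% at 10 µM in either of the two replicates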
# Numbers stand for hits; – = inactive; · = no result shown.
SMILES,mIAP inh,bIAP inhibitor,hIAP block,mIAP activ,bIAP activator,hIAP act,mIAP inh conf
CC(C)NC(=O)NC(=O)COC(=O)/C=C/c1ccccc1[N+](=O)[O-],–,–,–,–,–,–,·
CCOc1ccc(CCNC(=O)c2cc(-c3ccccc3)c(N3CCOCC3)s2)cc1,–,·,–,3.2,·,–,–
Cc1ccc(NC(=S)NC(NC(=O)c2ccccc2C)C(Cl)(Cl)Cl)c(C)c1 (configuration not stated),–,–,–,3.12,–,–,–
COc1ccc(-n2c(=S)[nH]c3cc(C(=O)N4CCN(c5ccccc5)CC4)ccc3c2=O)c(OC)c1,–,·,–,–,·,–,·
N#CC1=C(N)n2c(s/c(=C\c3ccco3)c2=O)=C(C#N)C1c1ccco1 (configuration not stated),68,–,–,–,–,–,88
O=C(Nc1ccc(Cl)c(Cl)c1)Nc1ccc(Br)cc1F,–,–,–,3.5,–,–,–
COc1ccc(NC(=O)Nc2ccc3c(c2)C(=O)N([C@H](C)CO)C[C@H](C)[C@@H](CN(C)S(=O)(=O)c2ccc(F)cc2)O3)cc1,–,·,–,2.9,·,–,–
NS(=O)(=O)c1ccc(NC(=O)COC(=O)c2ncc(Cl)c(Cl)c2Cl)cc1,–,·,–,–,·,–,·
NC1=NC(=O)/C(=C\c2ccco2)S1,75,·,–,–,·,–,82
O=C(NNC(=O)c1cccc2ccccc12)c1ccc(-c2ccccc2)cc1,–,–,–,–,–,–,·
O=C(Nc1ccccc1)Nc1cccc(Cl)c1,–,–,–,2.76,–,–,–
CC(=O)Nc1ccc(Oc2ccc(S(=O)(=O)N3CCCC3)cn2)cc1,–,·,–,–,·,–,·
O=C(Nc1ccncc1)Nc1ccc(F)c(Cl)c1,–,–,–,–,–,–,·
CN(C)c1ccc(N=Cc2ccco2)cc1,–,–,–,–,–,–,·
O=S(=O)(O)c1cc(O)ccc1O,–,·,–,–,·,–,·
CC(C)NC(=O)N(C)C[C@H]1Oc2c(NC(=O)C3CC3)cccc2C(=O)N([C@H](C)CO)C[C@@H]1C,–,·,–,–,·,–,·
COc1cc(/C=C/C(=O)/C=C(O)/C=C/c2ccc(O)c(OC)c2)ccc1O,61,·,·,–,·,·,53
CCOC(=O)c1ccc(Nc2ncnc3nc[nH]c23)cc1,–,–,–,–,–,–,·
Cc1cc(C)n2nc(CC(=O)NCc3ccccc3Cl)nc2n1,–,–,–,–,–,–,·
COc1ccc(CNS(=O)(=O)c2cc(-c3cc(C)no3)ccc2C)cc1OC,–,·,–,–,·,–,·
Fc1cccc2sc(Nc3nnc(-c4ccccc4)o3)nc12,–,–,–,–,–,–,37
Cc1cc(O)c(N=Cc2cc3c(cc2[N+](=O)[O-])OCO3)cc1C,51,·,–,–,·,–,60
O=C(NNC(=O)c1ccc(O)cc1O)c1ccc(-c2ccccc2)cc1,43,·,–,–,·,–,40
CC(=O)N1N=C(c2ccccc2)CC1c1cccs1 (configuration not stated),–,·,–,–,·,–,·
O=C(NC1CCCCC1)Oc1cc2oc(=O)sc2cc1Br,60,·,–,–,·,–,81
SMILES,mIAP inh,bIAP inhibitor,hIAP block,mIAP activ,bIAP activator,hIAP act,mIAP inh conf
CN(C)C1=NC(=O)/C(=C/c2ccc(-c3ccc(S(N)(=O)=O)cc3)o2)S1,49.9,·,–,–,·,–,49.7
COc1ccc(-c2cc(=O)c3c(O)cc(O)cc3o2)cc1,–,·,–,–,·,–,·
CC1CCCC(C)N1C(=O)COC(=O)c1cccs1 (configuration not stated),–,·,–,–,·,–,·
COC(=O)C(Cc1ccccc1)NC(=O)CCNC(=O)c1ccco1 (configuration not stated),–,·,–,–,·,–,·
Cc1cccnc1Nc1nc(-c2ccc(O)c(O)c2)cs1,54,–,–,–,–,–,68
O=C(NCc1csc2ccccc12)Nc1cc(Cl)cc(Cl)c1,–,·,–,3.7,·,–,–
